The values below come from ChEMBL document CHEMBL4038305, “Benzoxaborole Antimalarial Agents. Part 5. Lead Optimization of Novel Amide Pyrazinyloxy Benzoxaboroles and Identification of a Preclinical Candidate” (J Med Chem, 2017).

Each structure is given as a SMILES string.

One may read the IC50 as the midpoint of a concentration-inhibition curve.

The test system of one assay is Plasmodium falciparum. Description: Antimalarial activity against chloroquine-sensitive Plasmodium falciparum 3D7 infected in human erythrocytes assessed as reduction in [3H]-hypoxanthine incorporation preincubated for 24 hrs followed by [3H]-hypoxanthine addition measured after 24 hrs by scintillation counting method. The class given is functional, cell-based.
Conditions: not given
The gist of the method:
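P. falciparum 3D7 cultures were exposed to the compound for 48 h, with atovaquone as the reference control. IC50 was taken from three replicates.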
For `Cc1c(Oc2cnc(C(=O)NC(C)(C)CO)cn2)ccc2c1B(O)OC2`, the IC50 is 425 nM.

With `Cc1c(Oc2cnc(C(=O)N[C@H](CO)C(C)C)cn2)ccc2c1B(O)OC2`, the 50% inhibitory concentration (IC50) is 1990 nM.

In the case of `CCCC[C@H](CO)NC(=O)c1cnc(Oc2ccc3c(c2C)B(O)OC3)cn1`, the IC50 was determined as 215 nM.

As for `CC[C@H](NC(=O)c1cnc(Oc2ccc3c(c2C)B(O)OC3)cn1)C(C)(C)O`, the half-inhibitory concentration (IC50) turned out to be 829 nM.

As for `COC[C@H](CO)NC(=O)c1cnc(Oc2ccc3c(c2C)B(O)OC3)cn1`, the 50% inhibitory concentration (IC50) is 796 nM.

With `Cc1c(Oc2cnc(C(=O)N(C)CCO)cn2)ccc2c1B(O)OC2`, the IC50 turned out to be 437 nM.

Turning to `CC[C@@H](NC(=O)c1cnc(Oc2ccc3c(c2C)B(O)OC3)cn1)C(C)(C)O`, the half-inhibitory concentration (IC50) turned out to be 222 nM.

With `CCC[C@H](CO)N(C)C(=O)c1cnc(Oc2ccc3c(c2C)B(O)OC3)cn1`, the IC50 was 252 nM.

With `Cc1c(Oc2cnc(C(=O)N[C@H](CO)CCC(F)(F)F)cn2)ccc2c1B(O)OC2`, the concentration for half-maximal inhibition (IC50) is 959 nM.

For `Cc1c(Oc2cnc(C(=O)N[C@@H](CO)C3CC3)cn2)ccc2c1B(O)OC2`, the IC50 came out at 587 nM.

In the case of `CSC[C@H](CO)NC(=O)c1cnc(Oc2ccc3c(c2C)B(O)OC3)cn1`, the IC50 was 74 nM.

Take `Cc1c(Oc2cnc(C(=O)N[C@@H](C)CO)cn2)ccc2c1B(O)OC2`: the IC50 was determined as 808 nM.

As for `CCC[C@@H](CO)NC(=O)c1cnc(Oc2ccc3c(c2C)B(O)OC3)cn1`, the 50% inhibitory concentration (IC50) worked out at 715 nM.

With `Cc1c(Oc2cnc(C(=O)N[C@@H](CO)c3ccccc3)cn2)ccc2c1B(O)OC2`, the IC50 turned out to be 161 nM.

With `CCC[C@@H](NC(=O)c1cnc(Oc2ccc3c(c2C)B(O)OC3)cn1)C(C)(C)O`, the IC50 turned out to be 553 nM.

`Cc1c(Oc2cnc(C(=O)N[C@@H](CO)CCC(F)(F)F)cn2)ccc2c1B(O)OC2`: the IC50 worked out at 480 nM.

As to `CCC[C@H](NC(=O)c1cnc(Oc2ccc3c(c2C)B(O)OC3)cn1)C(C)(C)O`, the IC50 stood at 217 nM.

For the compound `Cc1c(Oc2cnc(C(=O)N[C@@H](CO)Cc3ccccc3)cn2)ccc2c1B(O)OC2`, the half-maximal inhibitory concentration (IC50) was determined as 505 nM.

For the compound `Cc1c(Oc2cnc(C(=O)N[C@@H](C)C(C)(C)O)cn2)ccc2c1B(O)OC2`, the half-maximal inhibitory concentration (IC50) amounted to 327 nM.

Take `Cc1c(Oc2cnc(C(=O)N3CCNC[C@@H]3CO)cn2)ccc2c1B(O)OC2`: the IC50 stood at 151 nM.

In the case of `Cc1c(Oc2cnc(C(=O)N(CCO)CCO)cn2)ccc2c1B(O)OC2`, the 50% inhibitory concentration (IC50) was determined as 184 nM.

With `COCCNC(=O)c1cnc(Oc2ccc3c(c2C)B(O)OC3)cn1`, the IC50 stood at 644 nM.

Take `Cc1c(Oc2cnc(C(=O)N3CCC(C)(O)C3)cn2)ccc2c1B(O)OC2` (centres undefined): the IC50 amounted to 314 nM.

In the case of `Cc1c(Oc2cnc(C(=O)N3CCNC[C@H]3CO)cn2)ccc2c1B(O)OC2`, the IC50 amounted to 171 nM.

For `Cc1c(Oc2cnc(C(=O)NC(C)C(C)O)cn2)ccc2c1B(O)OC2` (centres undefined), the concentration for half-maximal inhibition (IC50) worked out at 1460 nM.

Consider `Cc1c(Oc2cnc(C(=O)N[C@H]3CCC[C@@H]3O)cn2)ccc2c1B(O)OC2`, for which the IC50 came to 537 nM.

`Cc1c(Oc2cnc(C(=O)NCC(C)O)cn2)ccc2c1B(O)OC2` (centres undefined): the IC50 came out at 1100 nM.

In the case of `Cc1c(Oc2cnc(C(=O)N[C@H](C)C(C)(C)O)cn2)ccc2c1B(O)OC2`, the half-maximal inhibitory concentration (IC50) is 374 nM.

Consider `Cc1c(Oc2cnc(C(=O)N[C@@H](CO)CS(C)(=O)=O)cn2)ccc2c1B(O)OC2`, for which the IC50 was 472 nM.

Consider `Cc1c(Oc2cnc(C(=O)N[C@@H]3CCC[C@H]3O)cn2)ccc2c1B(O)OC2`, for which the IC50 was determined as 245 nM.

Consider `Cc1c(Oc2cnc(C(=O)NCC(C)(C)O)cn2)ccc2c1B(O)OC2`, for which the IC50 was found to be 554 nM.

Regarding `Cc1c(Oc2cnc(C(=O)N[C@H](CO)CC(F)(F)F)cn2)ccc2c1B(O)OC2`, the IC50 came to 31 nM.

As for `Cc1c(Oc2cnc(C(=O)N[C@H](CO)C3CC3)cn2)ccc2c1B(O)OC2`, the IC50 came out at 1090 nM.

On to `CC[C@@H](CO)NC(=O)c1cnc(Oc2ccc3c(c2C)B(O)OC3)cn1`, for which the IC50 was 801 nM.

Turning to `Cc1c(Oc2cnc(C(=O)N[C@@H]3CCC[C@@H]3O)cn2)ccc2c1B(O)OC2` (relative stereo), the half-maximal inhibitory concentration (IC50) turned out to be 181 nM.

Consider `Cc1c(Oc2cnc(C(=O)N[C@H](C)CO)cn2)ccc2c1B(O)OC2`, for which the IC50 stood at 848 nM.

For `Cc1c(Oc2cnc(C(=O)NC3(CO)CC3)cn2)ccc2c1B(O)OC2`, the concentration for half-maximal inhibition (IC50) amounted to 1500 nM.

The subject of another assay is Plasmodium falciparum. Put plainly: Antimalarial activity against chloroquine-resistant Plasmodium falciparum W2 infected in human erythrocytes after 48 hrs by YOYO-1 dye based flow cytometric analysis. The class given is functional, cell-based. The settings on record: W2, 48 h. The gist of the method: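 P. falciparum W2 cultures were exposed to the compound for 48 h, with artemisinin and chloroquine as reference controls. IC50 was taken from two independent replicates.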
`Cc1c(Oc2cnc(C(=O)NC(C)(C)CO)cn2)ccc2c1B(O)OC2`: the IC50 amounted to 290 nM.

In the case of `Cc1c(Oc2cnc(C(=O)N[C@H](CO)C(C)C)cn2)ccc2c1B(O)OC2`, the half-inhibitory concentration (IC50) is 774 nM.

Regarding `CCCC[C@H](CO)NC(=O)c1cnc(Oc2ccc3c(c2C)B(O)OC3)cn1`, the IC50 was found to be 84.9 nM.

Compound `CC[C@H](NC(=O)c1cnc(Oc2ccc3c(c2C)B(O)OC3)cn1)C(C)(C)O` had an IC50 of 279 nM.

Consider `COC[C@H](CO)NC(=O)c1cnc(Oc2ccc3c(c2C)B(O)OC3)cn1`, for which the IC50 is 455 nM.

The compound `Cc1c(Oc2cnc(C(=O)N(C)CCO)cn2)ccc2c1B(O)OC2` showed an IC50 of 262 nM.

In turn, `CC[C@@H](NC(=O)c1cnc(Oc2ccc3c(c2C)B(O)OC3)cn1)C(C)(C)O` came in with a half-inhibitory concentration (IC50) of 91.8 nM.

As to `CCC[C@H](CO)N(C)C(=O)c1cnc(Oc2ccc3c(c2C)B(O)OC3)cn1`, the IC50 amounted to 48.1 nM.

Consider `Cc1c(Oc2cnc(C(=O)N[C@H](CO)CCC(F)(F)F)cn2)ccc2c1B(O)OC2`, for which half-maximal inhibition (IC50) was put at 352 nM.

`Cc1c(Oc2cnc(C(=O)N[C@@H](CO)C3CC3)cn2)ccc2c1B(O)OC2`: the IC50 stood at 492 nM.

Compound `CSC[C@H](CO)NC(=O)c1cnc(Oc2ccc3c(c2C)B(O)OC3)cn1` gave an IC50 of 37 nM.

Regarding `Cc1c(Oc2cnc(C(=O)N[C@@H](C)CO)cn2)ccc2c1B(O)OC2`, the IC50 turned out to be 844 nM.

As to `CCC[C@@H](CO)NC(=O)c1cnc(Oc2ccc3c(c2C)B(O)OC3)cn1`, the IC50 came to 297 nM.

In the case of `Cc1c(Oc2cnc(C(=O)N[C@@H](CO)c3ccccc3)cn2)ccc2c1B(O)OC2`, the IC50 stood at 103 nM.

For the compound `CCC[C@@H](NC(=O)c1cnc(Oc2ccc3c(c2C)B(O)OC3)cn1)C(C)(C)O`, the IC50 turned out to be 260 nM.

`Cc1c(Oc2cnc(C(=O)N[C@@H](CO)CCC(F)(F)F)cn2)ccc2c1B(O)OC2` gave a half-inhibitory concentration (IC50) of 230 nM.

`CCC[C@H](NC(=O)c1cnc(Oc2ccc3c(c2C)B(O)OC3)cn1)C(C)(C)O` registered an IC50 of 129 nM.

In turn, `Cc1c(Oc2cnc(C(=O)N[C@@H](CO)Cc3ccccc3)cn2)ccc2c1B(O)OC2` displayed a half-maximal inhibitory concentration (IC50) of 115 nM.

Regarding `Cc1c(Oc2cnc(C(=O)N[C@@H](C)C(C)(C)O)cn2)ccc2c1B(O)OC2`, it took 202 nM to reach half-maximal inhibition (IC50).

In the case of `Cc1c(Oc2cnc(C(=O)N3CCNC[C@@H]3CO)cn2)ccc2c1B(O)OC2`, it took 103 nM to reach half-maximal inhibition (IC50).

As to `Cc1c(Oc2cnc(C(=O)N(CCO)CCO)cn2)ccc2c1B(O)OC2`, the IC50 was determined as 328 nM.

Take `COCCNC(=O)c1cnc(Oc2ccc3c(c2C)B(O)OC3)cn1`: half-maximal inhibition (IC50) required 788 nM.

For the compound `Cc1c(Oc2cnc(C(=O)N3CCC(C)(O)C3)cn2)ccc2c1B(O)OC2` (centres undefined), the half-maximal inhibitory concentration (IC50) stood at 139 nM.

In turn, `Cc1c(Oc2cnc(C(=O)N3CCNC[C@H]3CO)cn2)ccc2c1B(O)OC2` showed an IC50 of 98.2 nM.

In turn, `Cc1c(Oc2cnc(C(=O)NC(C)C(C)O)cn2)ccc2c1B(O)OC2` (centres undefined) yielded a 50% inhibitory concentration (IC50) of 513 nM.

On to `Cc1c(Oc2cnc(C(=O)N[C@H]3CCC[C@@H]3O)cn2)ccc2c1B(O)OC2`, for which half-maximal inhibition (IC50) required 149 nM.

The compound `Cc1c(Oc2cnc(C(=O)NCC(C)O)cn2)ccc2c1B(O)OC2` (centres undefined) gave a concentration for half-maximal inhibition (IC50) of 1280 nM.

`Cc1c(Oc2cnc(C(=O)N[C@H](C)C(C)(C)O)cn2)ccc2c1B(O)OC2` came in with an IC50 of 265 nM.

In turn, `Cc1c(Oc2cnc(C(=O)N[C@@H](CO)CS(C)(=O)=O)cn2)ccc2c1B(O)OC2` had an IC50 of 180 nM.

With `Cc1c(Oc2cnc(C(=O)N[C@@H]3CCC[C@H]3O)cn2)ccc2c1B(O)OC2`, the 50% inhibitory concentration (IC50) worked out at 133 nM.

Take `Cc1c(Oc2cnc(C(=O)NCC(C)(C)O)cn2)ccc2c1B(O)OC2`: the 50% inhibitory concentration (IC50) worked out at 334 nM.

`Cc1c(Oc2cnc(C(=O)N[C@H](CO)CC(F)(F)F)cn2)ccc2c1B(O)OC2` had a 50% inhibitory concentration (IC50) of 350 nM.

For `Cc1c(Oc2cnc(C(=O)N[C@H](CO)C3CC3)cn2)ccc2c1B(O)OC2`, the IC50 was 643 nM.

`CC[C@@H](CO)NC(=O)c1cnc(Oc2ccc3c(c2C)B(O)OC3)cn1` showed an IC50 of 704 nM.

In turn, `Cc1c(Oc2cnc(C(=O)N[C@@H]3CCC[C@@H]3O)cn2)ccc2c1B(O)OC2` (relative stereo) came in with an IC50 of 292 nM.

`Cc1c(Oc2cnc(C(=O)N[C@H](C)CO)cn2)ccc2c1B(O)OC2` displayed an IC50 of 944 nM.

In the case of `Cc1c(Oc2cnc(C(=O)NC3(CO)CC3)cn2)ccc2c1B(O)OC2`, the concentration for half-maximal inhibition (IC50) was found to be 2010 nM.
